Screening data from PubChem.
Sampled rows, rich in hits. Any-hit rate of the full collection: about 2.4%.
INS-1E GSIS act – primary screen for activators of insulin secretion dependent on glucose, INS-1E cells, GLuc reporter luminescence; 370,000 tested, 0.61% active; activation, % at 16.6 µM; INS-1E GLuc reporter insulin secretion, 2-3 h; AID 743287;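 active = lowest replicate activation of at least 40%, so every replicate reaches that level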;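 note: 0% = median of neutral control wells and 100% = median of IBMX positive control wells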
Env fusion inh – HIV envelope-mediated fusion inhibition | HeLa-JRFL Env/CEM21 cell fusion, luciferase | inhibition, % at 12.3 µM | 360,000 tested, 1.1% active;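 active = mean replicate inhibition score of at least 50 and every replicate individually at or above 50; inconclusive = only one of the two criteria met; inactive = mean below 50 and not all replicates reaching 50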;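 note: 0% = plate neutral controls and 100% = maraviroc near 300 nM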
Cneo AK release – Cryptococcus neoformans lysis via adenylate kinase release; C. neoformans lysis, adenylate kinase release luminescence, 4 h; normalised: neutral wells 0, clomiphene wells 100; 360,000 tested, 0.2% active; lysis activity, % at 15 µM;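 active = mean lysis activity across replicates of at least 80%, whatever share of replicates individually reach that level; inactive = mean lysis activity below 80%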
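Material: C. neoformans cells | Amount: Yeast cell density of 5 × 10^6 cells/mL | Medium: Fresh YPD growth medium | Dosing: Single dose | Times: Static 4 h at 37 °C with compound, 1 h detection | Detection: AK luminescence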
Rtt109 Vps75 – inhibitors of Candida albicans Rtt109/Vps75 histone acetyltransferase; Q5AAJ8; purified Rtt109/Vps75, ThioGlo CoA-SH fluorescence, 4 h; inhibition, % at 34.9 µM; 330,000 tested, 0.16% active;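 active = inhibition of at least 50% in every replicate; inconclusive = best replicate reaches 50% inhibition but some replicates fall short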
Target sequence (Q5AAJ8 whole entry, looked up): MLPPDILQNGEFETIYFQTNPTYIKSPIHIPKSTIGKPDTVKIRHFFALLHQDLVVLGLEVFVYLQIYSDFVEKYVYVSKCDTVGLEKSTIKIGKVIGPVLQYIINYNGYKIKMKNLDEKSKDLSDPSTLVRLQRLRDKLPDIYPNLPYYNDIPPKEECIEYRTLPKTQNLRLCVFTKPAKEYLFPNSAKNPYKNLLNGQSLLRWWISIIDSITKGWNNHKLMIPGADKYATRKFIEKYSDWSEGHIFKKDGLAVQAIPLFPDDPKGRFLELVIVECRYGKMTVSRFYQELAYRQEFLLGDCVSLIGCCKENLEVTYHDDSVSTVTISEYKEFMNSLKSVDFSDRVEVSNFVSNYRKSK
miR-122 sensor – miR-122 inhibition in Huh7 cells; Huh7 miR-122 Renilla luciferase sensor, 48 h; neutral wells = 0, positive control = 100; activation (reporter increase), % at 12.5 µM; 340,000 tested, 0.3% active; AID 602342;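 active = mean replicate activation score at least 90 and every replicate individually at or above 90; inconclusive = only one of the two criteria met; inactive = neither criterion met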;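 note: higher luciferase means less miR-122 activity so hits act as miR-122 inhibitors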
dFosB act – activators of mouse delta FosB homodimer | P13346 | activation, % at 25 µM | 340,000 tested, 0.99% active | purified delta FosB, TAMRA-CDK5 oligo fluorescence polarization; percent of positive-control signal above neutral wells;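 active = mean activation above about 17%, with every replicate also reaching it, limit read from the data, passing the limit was not always enough; inconclusive = only one of the two conditions met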
Target sequence (P13346 whole entry, looked up): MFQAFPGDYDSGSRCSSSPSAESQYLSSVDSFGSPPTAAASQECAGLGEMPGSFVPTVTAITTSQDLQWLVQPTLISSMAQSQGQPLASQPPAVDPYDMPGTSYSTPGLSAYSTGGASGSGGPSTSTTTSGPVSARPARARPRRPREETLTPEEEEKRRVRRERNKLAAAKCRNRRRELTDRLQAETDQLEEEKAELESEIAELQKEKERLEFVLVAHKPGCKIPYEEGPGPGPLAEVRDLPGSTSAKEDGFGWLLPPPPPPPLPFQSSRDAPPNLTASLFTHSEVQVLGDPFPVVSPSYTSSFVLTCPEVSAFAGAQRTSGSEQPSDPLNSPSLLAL
An asterisk follows results filed as active; ? = inconclusive; nt = no result shown; + = active, no number; [ ] = dose if it differs, or a comment.

SMILES | INS-1E GSIS act | Env fusion inh | Cneo AK release | Rtt109 Vps75 | miR-122 sensor | dFosB act
CCOC(=O)[C@]12Cc3c(cc(OC)c(OC)c3OC)[C@H]1N(C1CCCCC1)C(=O)c1cc(OC)ccc12 | 178* | 2 | nt | nt | nt | nt
CCC(=O)N1CCC1(C)C(=O)Nc1cccc(OC)c1OC (configuration not stated) | nt | 58* | 0 | nt | -4 | nt
C[C@H]1CN([C@@H](C)CO)C(=O)Cc2cc(NC(=O)C3CCCCC3)ccc2O[C@H]1CN(C)S(=O)(=O)c1ccccc1 | -3 | nt | 13 | nt | 4[16.7 µM] | nt
CCOc1ccc2oc(C(=O)N(C)CCc3ccc(OC)c(OC)c3)c(C)c2c1 | 50* | -22 | 0 | 2 | 8 | -8
COc1ccc(C(C(=O)NC2CCCCC2)N(C(=O)c2snc(C(N)=O)c2N)c2ccc(OC)cc2OC)cc1 (configuration not stated) | 1 | -20 | 2 | 1 | -4 | ?
COc1ccc(Oc2nc(-c3ccccc3)ncc2C(=O)O)cc1 | 3 | 1 | nt | -3 | -3 | -6
CCN(CC(=O)Nc1c(F)cccc1F)C(=O)c1ccc(=O)n(Cc2ccccc2)n1 | 8 | -5 | 0 | -3 | 1 | 0
CCc1nc(N2CCCCC2C)c2oc3ccccc3c2n1 (configuration not stated) | 70 | 75* | 86* | 9 | 10 | -11
CN(C)CCN(C(=O)c1ccc2ccccc2c1)c1nc2ccc(F)cc2s1 | nt | nt | 3 | -4 | 8 | 26*
Cc1ccccc1NC(=O)Cn1cnc2c(oc3ccccc32)c1=O | 14 | -20 | -2 | 6 | 7 | 0
COc1ccc2c3c([nH]c2c1)[C@@H](CO)N(C(=O)c1ccc(F)cc1)CC31CN(C(=O)CC2CC2)C1 | -12 | nt | nt | nt | nt | nt
CCCCNC(=O)CSc1cc(=O)n(C)c2ccccc12 | nt | -51 | 1 | 0 | 2 | -8
O=c1cc(Cl)[nH]c(=O)n1Cc1ccccc1 | 48* | 8 | 5 | 3 | -5 | -1
CN(CCOc1ccc(-c2ccn(S(=O)(=O)c3ccc(Cl)cc3)n2)cc1)c1ccccn1 | nt | 60* | 4 | 0 | -8 | -4
CO[C@H]1CN(C)C(=O)c2cc(NC(=O)Nc3cccc(F)c3)ccc2OC[C@H](C)N(C)C[C@H]1C | -19 | -27[16.7 µM] | 103* | nt | 7[16.7 µM] | nt
CN(CC(=O)Nc1ccc(F)cc1)C(=O)c1cccc(S(=O)(=O)N2CCN(c3ccc(F)cc3)CC2)c1 | -27 | 55* | 5 | 26 | -14 | -11
C[C@H]1CN([C@@H](C)CO)C(=O)Cc2cc(NC(=O)Cc3ccccc3)ccc2O[C@H]1CN(C)Cc1ccc(Cl)c(Cl)c1 | 2 | 1[16.7 µM] | 4 | nt | -5[16.7 µM] | nt
CNC[C@@H](CC1CCCCC1)NC[C@H](CC(C)C)NCCc1cccc(C(F)(F)F)c1 | 480* | 93* | 36 | -7 | -22 | -2
N#CC1=C(S)N(c2ccccc2)C(c2ccc(-c3cccc(Cl)c3)o2)NC1=O (configuration not stated) | -13 | 24 | -1 | 99* | 3 | -9
C=CC[C@]12CCc3ccccc3C1N(c1ccc(C(=O)OCC)cc1)C2=O (some centres not stated) | -14 | 61* | -2 | -7 | -2 | -3
COc1ccccc1CNC(=O)C1CCCN(S(=O)(=O)c2cccc3nonc23)C1 (configuration not stated) | -1 | -5 | nt | -1 | nt | -6
CCCNC(=O)C[C@H]1CC[C@@H]2[C@H](COc3ccc(NC(=O)c4ccc5c(c4)OCO5)cc3C(=O)N2C)O1 | 13 | 12[16.7 µM] | 52 | nt | 7[16.7 µM] | nt
N#CCc1nn(-c2ccccc2)c2ncnc(N)c12 | 71* | -70 | nt | 0 | nt | -11
O=C(Cc1ccccc1)N[C@@H]1C=C[C@H](CC(=O)N2CCCCC2)O[C@@H]1CO | -1 | 57*[16.7 µM] | 0 | nt | nt | nt
COc1ccc(C2c3[nH]c4ccccc4c3CCN2Cc2cccn2-c2ncccn2)cc1C (configuration not stated) | -21 | 37 | 1 | 2 | 3 | 32*
SMILES | INS-1E GSIS act | Env fusion inh | Cneo AK release | Rtt109 Vps75 | miR-122 sensor | dFosB act
Cc1ccc2c(CN3CCN(S(=O)(=O)c4ccc5c(c4)OCCO5)CC3)cc(=O)oc2c1C | nt | 93* | 2 | 3 | 1 | -12
CC(C)CC#Cc1ccc2c(c1)O[C@H](CN(C)C(=O)Nc1ccccc1F)[C@@H](C)CN([C@@H](C)CO)S2(=O)=O | -6 | -9[16.7 µM] | 3 | nt | 107*[16.7 µM] | nt
COCCNC(=O)C[C@H]1CC[C@@H]2[C@H](COc3ccc(NC(=O)C4CCCC4)cc3C(=O)N2C)O1 | -1 | -18[16.7 µM] | 56 | nt | 2[16.7 µM] | nt
COCCNC(=O)C[C@H]1CC[C@@H]2[C@H](COC[C@H](O)CN2C(=O)Nc2ccccc2OC)O1 | 2 | nt | 1 | nt | -1[16.7 µM] | nt
CO[C@@H]1CN(C)C(=O)c2cc(NC(=O)c3cccc(F)c3)ccc2OC[C@@H](C)N(C(C)=O)C[C@H]1C | -5 | nt | nt | nt | 23[16.7 µM] | nt
C[C@@H]1CN([C@@H](C)CO)C(=O)c2cc(NC(=O)Nc3cccc4ccccc34)ccc2O[C@@H](C)CCCCO[C@H]1CN(C)S(=O)(=O)c1cccs1 | 8 | -3[16.7 µM] | -1 | nt | 4[16.7 µM] | nt
COc1ccc(CN(C)C[C@H]2Oc3c(NC(=O)NC4CCCCC4)cccc3C(=O)N([C@H](C)CO)C[C@@H]2C)cc1 | -20 | nt | -1 | nt | 255*[16.7 µM] | nt
CC(=O)N1[C@@H]2c3ccc(-c4ccccc4)c(=O)n3C[C@H]1[C@H](CO)[C@H]2C(=O)Nc1ccccc1 | 25 | nt | 87* | nt | nt | nt
C[C@@H]1CCCCO[C@@H](CN(C)Cc2ccncc2)[C@@H](C)CN([C@@H](C)CO)C(=O)c2cc(NC(=O)CCCN(C)C)ccc2O1 | 12 | 14[16.7 µM] | 56 | nt | 1[16.7 µM] | nt
C=CCn1c(=S)[nH]c2cc(C(=O)NCCc3ccc(S(N)(=O)=O)cc3)ccc2c1=O | 3 | nt | 1 | 15 | nt | 5
CCN1CCN(Cc2ccc(NC(=O)c3cc(NC(=O)C4=NN(c5ccccc5)C(=O)C4)cc(OC)c3)cc2C(F)(F)F)CC1 | 3 | -102 | -2 | -8 | -8 | 60*
CSS(=O)(=O)c1cccc2cccnc12 | -3 | 18 | 4 | 132* | 6 | 2
CC(C)CC#Cc1ccc2c(c1)O[C@H](CN(C)C(=O)C1CCC1)[C@H](C)CN([C@@H](C)CO)S2(=O)=O | -16 | 29[16.7 µM] | 4 | nt | -20[16.7 µM] | nt
O=C(Cc1ccccc1)N/N=C/c1cc(Br)cc(Cl)c1O | -9 | 26 | nt | -4 | nt | 54*
C[C@H]1COCc2cnnn2CC[C@H](Cc2ccccc2)C(=O)N1 | 1 | nt | nt | nt | nt | nt
Cc1ccc(C(=O)c2nc(C(=O)NCCO)nc3ccccc23)cc1 | 4 | 6 | 1 | -4 | 15 | -4
CC[n+]1c(/C=C/N(C)c2ccccc2)oc2ccc(F)cc21 | -2 | 18 | -1 | 0 | 335* | -6
COc1ccc(NC(=O)N(C)C[C@H]2Oc3ccc(NC(=O)NC4CCCCC4)cc3CC(=O)N([C@@H](C)CO)C[C@H]2C)cc1 | 0 | -4[16.7 µM] | nt | nt | -3[16.7 µM] | nt
COc1ccc(S(=O)(=O)Nc2ccc3c(c2)OCCO3)cc1Cl | nt | nt | nt | -6 | 46 | -1
